Data: publication PMC4838375 (Nucleic Acids Research, 2016)

Assay: 15N relaxation, tumbling correlation time
Type: physicochemical, murine
Conditions: 15N relaxation (R2/R1), free protein, 600 MHz, 295 K
Summary of the method: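 Uniformly ¹⁵N-labelled domain expressed in E. coli BL21(DE3) on ¹⁵NH₄Cl minimal medium. Typical sample 0.3–0.4 mM in 20 mM sodium phosphate pH 6.3, 0.15 M NaCl, 2 mM DTT, 50 μM ZnCl₂. R1 sampled at 13 delays (50–2000 ms), R2 at 11 (12–244 ms), with heating compensation, random order and 2.5 s recovery. Duplicates fitted to two-parameter exponentials. τc from R2/R1, using non-overlapped residues with hetNOE > 0.65.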

B1: PHDVC5HCHNSD1: Murine NSD1 PHDvC5HCH (Glu2117–Asp2207), tandem domain, human residue numbering Glu2116–Asp2206 (protein, UniProt O88491 2117-2207, looked up, fragment)
chain: REYVPPTATSPPSPGTQPKEQSSEMATQGPKKSDQPPTDATQLLPLSKKALTGSCQRPLLPERPPERTDSSSHLLDRIRDLAGSGTKSQSL
correlation time (free): 7.96±0.41 ns
